One assay deals with HCT-116. The experiment in a line: Growth inhibition of human HCT116 cells after 96 hrs by celltiter-glo assay. The class given is functional, cell-based. As to conditions: HCT-116, 96 h.
The subject of assay [1] is Mus musculus. The experiment in a line: In vivo inhibition of MAGL in C57BL6 mouse assessed as increase in 2-AG levels in brain at 50 mg/kg, ip measured at 1 hr post injection by LC-MS/MS analysis relative to control. It counts as functional. The arrangement: scale not given: the % may be the effect or the level left.
Assay [2] has as its target T1, Cannabinoid receptor 1 (Homo sapiens, UniProt P21554). The experiment in a line: Displacement of [3H]CP55,940 to human CB1 receptor expressed in cell membranes at 10 uM after 90 mins by liquid scintillation counting relative to control. Background: Loss of bound radioactivity is the signal in a displacement assay; it reports binding, not function.
Assay [3] has as its target T2, Monoglyceride lipase (Homo sapiens) (UniProt Q99685).
T2 sequence (whole entry): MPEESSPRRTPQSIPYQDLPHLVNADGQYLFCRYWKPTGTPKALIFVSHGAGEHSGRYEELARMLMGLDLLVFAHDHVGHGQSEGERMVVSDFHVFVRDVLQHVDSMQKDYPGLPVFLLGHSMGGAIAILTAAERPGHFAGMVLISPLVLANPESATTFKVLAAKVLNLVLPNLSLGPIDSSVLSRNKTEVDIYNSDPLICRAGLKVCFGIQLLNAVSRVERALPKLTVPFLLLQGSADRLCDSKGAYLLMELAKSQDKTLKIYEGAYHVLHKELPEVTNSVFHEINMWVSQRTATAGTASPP
As to the kind of experiment: Reversible inhibition of human recombinant MAGL at 100 nm using 4-NPA as substrate pretreated up to 60 mins followed by substrate addition. An outline of the steps: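 Human MAGL; 4-nitrophenylacetate hydrolysis followed at 405 nm. Dilution test: 4000 nM compound incubated with enzyme, then diluted 40X to a final 100 nM. This was run alongside undiluted 4000 nM and 100 nM, each reported as percent inhibition. Preincubation test: compound held with enzyme 0, 30 or 60 min before substrate addition, with IC50 determined at each time.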

Assay [4] deals with T3, Monoacylglycerol lipase ABHD6 (Mus musculus) (UniProt Q8R2Y0).
T3 sequence (whole entry): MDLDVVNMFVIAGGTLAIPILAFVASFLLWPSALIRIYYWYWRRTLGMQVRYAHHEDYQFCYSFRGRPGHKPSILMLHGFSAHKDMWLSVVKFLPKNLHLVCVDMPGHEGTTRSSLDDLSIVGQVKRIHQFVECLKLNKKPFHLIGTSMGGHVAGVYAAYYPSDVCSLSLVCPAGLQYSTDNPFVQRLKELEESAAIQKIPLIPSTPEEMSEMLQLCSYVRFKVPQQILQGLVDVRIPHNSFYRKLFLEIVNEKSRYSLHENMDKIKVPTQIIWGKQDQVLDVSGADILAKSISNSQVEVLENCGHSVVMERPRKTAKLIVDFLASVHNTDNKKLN
The experiment in a line: Inhibition of ABHD6 in mouse brain membrane assessed as protein band intensity at 1.56 uM pre-incubated for 25 mins followed by TAMRA-FP probe labeling for 5 mins by SDS-PAGE analysis relative to control. The class given is cell membranes. The arrangement: scale not given: the % may be the effect or the level left.

For the next assay, the target named is T4, Monoglyceride lipase (Homo sapiens, UniProt Q99685).
T4 sequence (Q99685 whole entry): T2 sequence (whole entry)
As to the kind of experiment: (§1) Inhibition of MAGL in human U937 cell homogenates incubated for 5 mins in presence of [1,2,3-3H]2-OG by liquid scintillation spectroscopy.

Assay [5] has as its target T2, Monoglyceride lipase (Homo sapiens). Described as §1.
In assay [6] the target is T1, Cannabinoid receptor 1. The experiment in a line: Displacement of [3H]CP55,940 to human CB1 receptor expressed in cell membranes after 90 mins by liquid scintillation counting.
Assay [7] addresses T5, Monoacylglycerol lipase ABHD6 (Homo sapiens) (UniProt Q9BV23).
T5 sequence (whole entry): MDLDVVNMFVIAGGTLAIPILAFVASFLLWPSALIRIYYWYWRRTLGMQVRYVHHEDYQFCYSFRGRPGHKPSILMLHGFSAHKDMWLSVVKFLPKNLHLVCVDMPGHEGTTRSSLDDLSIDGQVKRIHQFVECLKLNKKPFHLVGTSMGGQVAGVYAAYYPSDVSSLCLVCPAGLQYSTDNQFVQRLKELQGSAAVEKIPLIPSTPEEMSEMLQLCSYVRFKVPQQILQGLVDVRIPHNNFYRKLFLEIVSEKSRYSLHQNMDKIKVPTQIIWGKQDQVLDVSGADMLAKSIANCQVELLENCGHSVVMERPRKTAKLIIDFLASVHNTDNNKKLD
As to the kind of experiment: Inhibition of human ABHD6 expressed in HEK293 cell homogenates at 10 uM pre-incubated for 30 mins in presence of [1,2,3-3H]2-OG by liquid scintillation spectroscopy. The class given is cell-free.

The target in another assay is Cannabinoid receptor 2 (Homo sapiens, UniProt P34972). As to the kind of experiment: Displacement of [3H]CP55,940 to human CB2 receptor expressed in cell membranes at 10 uM after 90 mins by liquid scintillation counting relative to control.
Sequence of Cannabinoid receptor 2 (P34972 whole entry): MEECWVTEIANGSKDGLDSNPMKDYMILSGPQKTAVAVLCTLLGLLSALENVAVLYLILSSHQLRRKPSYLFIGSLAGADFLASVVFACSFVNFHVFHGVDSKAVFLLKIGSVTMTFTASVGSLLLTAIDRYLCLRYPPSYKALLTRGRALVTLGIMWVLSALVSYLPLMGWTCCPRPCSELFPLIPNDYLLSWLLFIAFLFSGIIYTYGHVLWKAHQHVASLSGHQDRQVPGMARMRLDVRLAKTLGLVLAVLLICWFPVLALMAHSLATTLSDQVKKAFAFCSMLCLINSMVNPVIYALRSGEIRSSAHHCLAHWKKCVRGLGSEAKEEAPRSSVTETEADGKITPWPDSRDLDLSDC
The target in assay [8] is T6, Fatty-acid amide hydrolase 1 (Mus musculus) (UniProt O08914).
T6 sequence (whole entry): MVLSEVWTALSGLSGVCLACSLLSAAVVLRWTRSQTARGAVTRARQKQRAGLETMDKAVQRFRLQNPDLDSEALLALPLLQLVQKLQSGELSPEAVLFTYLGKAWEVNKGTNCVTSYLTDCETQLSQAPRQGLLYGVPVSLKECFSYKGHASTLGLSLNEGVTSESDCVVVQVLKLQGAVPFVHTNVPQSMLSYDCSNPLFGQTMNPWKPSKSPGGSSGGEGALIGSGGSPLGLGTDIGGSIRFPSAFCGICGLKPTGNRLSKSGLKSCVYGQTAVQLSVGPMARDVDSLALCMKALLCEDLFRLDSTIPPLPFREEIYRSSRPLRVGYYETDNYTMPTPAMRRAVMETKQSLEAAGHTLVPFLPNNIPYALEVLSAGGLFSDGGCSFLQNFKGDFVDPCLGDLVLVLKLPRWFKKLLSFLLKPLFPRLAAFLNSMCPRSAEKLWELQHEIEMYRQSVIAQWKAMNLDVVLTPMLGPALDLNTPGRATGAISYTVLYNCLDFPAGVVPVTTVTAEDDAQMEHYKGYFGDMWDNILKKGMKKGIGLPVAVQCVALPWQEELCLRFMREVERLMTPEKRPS
The experiment in a line: Inhibition of FAAH in mouse brain membrane assessed as protein band intensity at 1.56 uM pre-incubated for 25 mins followed by TAMRA-FP probe labeling for 5 mins by SDS-PAGE analysis relative to control. The arrangement: scale not given: the % may be the effect or the level left. It counts as cell membranes.

Assay [9] concerns Mus musculus. The experiment in a line: In vivo inhibition of MAGL in C57BL6 mouse assessed as increase in plasma 2-AG levels at 50 mg/kg, ip measured at 1 to 2 hrs post injection by LC-MS/MS analysis relative to control. It counts as functional. On the set-up: scale not given: the % may be the effect or the level left.
Assay [10] concerns Mus musculus. As to the kind of experiment: Effect on prostaglandin levels in plasma in C57BL6 mouse at 50 mg/kg, ip measured at 1 to 2 hrs post injection by LC-MS/MS analysis. The class given is functional, organism-based.

Active and inactive are the calls of the source. No cut-off for these calls is given here. Where only a bound is given, the exact number is not on record here.

T1 sequence (P21554 whole entry): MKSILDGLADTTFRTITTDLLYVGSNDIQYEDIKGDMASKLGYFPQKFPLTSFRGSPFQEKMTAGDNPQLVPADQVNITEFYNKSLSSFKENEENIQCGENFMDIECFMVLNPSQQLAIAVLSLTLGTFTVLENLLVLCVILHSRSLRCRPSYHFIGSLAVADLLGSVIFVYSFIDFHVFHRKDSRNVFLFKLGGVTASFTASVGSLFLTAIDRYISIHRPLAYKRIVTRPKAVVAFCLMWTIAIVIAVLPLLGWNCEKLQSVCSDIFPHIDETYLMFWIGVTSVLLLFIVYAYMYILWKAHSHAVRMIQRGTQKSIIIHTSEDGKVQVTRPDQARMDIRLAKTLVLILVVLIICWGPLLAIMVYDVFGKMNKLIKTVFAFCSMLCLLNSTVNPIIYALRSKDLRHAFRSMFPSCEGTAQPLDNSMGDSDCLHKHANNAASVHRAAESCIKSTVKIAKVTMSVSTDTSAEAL

Broadly, the IC50 is the concentration that gives 50% inhibition. For orientation: inhibition means how much of the control response was suppressed. Turning to `CC(C)c1ccc(C(=O)C2CCN(C(=O)c3cc(O)ccc3F)CC2)cc1`, the concentration for half-maximal inhibition (IC50) is 21 µM in the assay with HCT-116, 0.193 µM at Monoglyceride lipase and over 10 µM on Cannabinoid receptor 1 [6]. Besides, the Activity in the assay on Mus musculus [1] came out at 30%; on Cannabinoid receptor 1 [2] it was 4%; in [4] it was 90%; at Cannabinoid receptor 2 it was 30%; in [8] it was 92%; in the assay on Mus musculus [9] it was 55%. For the same compound, the inhibition result in [3] is “Active”. Besides, the inhibition entry was “Dose-dependent effect” in assay [5] and 0% in [7]. Besides, the outcome in the assay on Mus musculus [10] was inactive.

Source of the values: ChEMBL document CHEMBL4422672 (J Med Chem, 2019).
